# Reference: PubChem BioAssay
# Values without a mark were called inactive. Records with an inconclusive call do not appear. The source made the active and inactive calls.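 Rule for the calls, unless noted: active = RAM network inhibition above 8.4% in each of two replicates, 3 SD over the compound average; inconclusive = above 8.4% inhibition in only one replicate; inactive = 8.4% inhibition or less in each replicate.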
# What was measured:
# [1] = S. cerevisiae growth inhibition in permissive medium (OD615), pilot counter-assay for S. cerevisiae lifespan shortening project, permissive growth control (AID 705;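 active = growth inhibition above 25% in both replicates, a cutoff set 3 SD above the mean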); conditions: OD615, 24 h, at 10 µM, stronger effect = higher value
# Method in brief: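 Test system: Saccharomyces cerevisiae strain carrying genetically modified DeaD replicative-lifespan system; buffer or medium: SC raffinose/galactose permissive medium; dosing: one dose 10 µM, DMSO 0.25% final; times: 24 h exposure, 30 °C; measured by: OD at 615 nm; read-out basis: growth inhibition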
# [2] = S. cerevisiae growth inhibition in restrictive medium, OD615, pilot screen, restrictive growth control, yeast lifespan reduction project (AID 706;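 active = growth inhibition above a set limit, 3 SD over mean compound inhibition, in both replicates, cut at about 43% in these data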;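 note: modified DeaD lifespan yeast strain shifted to restrictive glucose medium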); conditions: OD615, 48 h, at 10 µM, stronger effect = higher value
# Method in brief: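 material = engineered S. cerevisiae DeaD strain | buffer or medium = glucose-based CSMM-D restrictive medium | dosing = one concentration, 10 µM final, 0.25% DMSO | schedule = 4 h pre-growth plus 48 h compound exposure, 30 °C | detection = OD615 absorbance reading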
# [3] = doxorubicin toxicity protection in MRP-1 cells – H69AR cells, CellTiter-Glo, duplicate, MRP-1 activator project, pilot screen (AID 807;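 active = viability increase at or above a cutoff of the median across tested compounds plus 3 SD, cut at about 8.5% in these data, passing the limit was not always enough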;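 note: compound pretreatment 18-22 h then 72 h combined with doxorubicin; 0% = doxorubicin alone and 100% = vehicle without doxorubicin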); conditions: H69AR viability with doxorubicin, CellTiter-Glo luminescence; at 10 µM; stronger effect = higher value
# [4] = viability of HCT116 without oncogenic beta-catenin – human colon tumor cells, pilot screen (AID 823;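 active = cell viability at or below a set limit in both duplicate runs, the limit being the all-compound median minus 4 SD, cut at about 23% in these data, passing the limit was not always enough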;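 note: 0% = wells killed by 20 µM Hyamine and 100% = untreated DMSO cell wells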); conditions: HCT116 beta-catenin knockout viability, CellTiter-Glo, 60 h; at 10 µM; stronger effect = lower value
# [5] = RAM pathway blockade in budding yeast – dse1pr::URA3 reporter, 5-FOA selection, pilot screen (AID 869;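 active = inhibition over a set limit, the all-compound mean plus 3 SD, in both replicate runs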;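 note: 0% = DMSO wells with no growth and 100% = 10 µM 1-NA-PP1 with full growth; RAM network block rescues cells from 5-FOA so hits raise OD615 growth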); conditions: S. cerevisiae dse1pr::URA3 5-FOA growth, OD615, 2 d; at 10 µM; stronger effect = higher value; strain carries analog-sensitive mutant Cbk1 kinase
# [6] = RAM signaling pathway blockade in yeast – S. cerevisiae, Pdr1DBD-CYC8 efflux-inhibited sensitized strain, primary screen (AID 1298);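 note: 0% = DMSO untreated cells without growth and 100% = 10 µM 1-NA-PP1 full growth; higher means more yeast growth rescued from 5-FOA killing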; conditions: S. cerevisiae cbk1-as DSE1-URA3 strain, 5-FOA growth OD615, 2 d; at 50 µM; stronger effect = higher value
Structure (SMILES),growth inhibition [1],growth inhibition [2],viability increase [3],viability [4],inhibition [5],RAM network inhibition [6]
Nn1c(SCC(=O)NC2CCCCC2)nnc1-c1ccccc1,-25.7%,8.66%,-1.37%,98.8%,2.28%,4.63%
CC1CCN(CCNC(=O)c2ccc(NC(=O)C3CCCO3)cc2)CC1 (stereo not given),-16.1%,-2.63%,-1.69%,103%,1.95%,3.74%
CCOC(=O)C1CCN(CCC(=O)Nc2cccc(Cl)c2C)CC1,-11.2%,-0.95%,-2.59%,94.6%,1.46%,2.35%
CC1CCN(C(=O)CSc2nc(N)c3c4c(sc3n2)CN(C)CC4)CC1,-10.2%,12.6%,-3.86%,102%,0.905%,2.24%
Cc1c(C(=O)NCCC2=CCCCC2)oc2ccc(S(=O)(=O)N3CCOCC3)cc12,2.48%,8.58%,-0.96%,31.5%,2.62%,8.35%
COc1cccc(-c2nnc(NC(=O)c3cccc(F)c3)o2)c1,-12.9%,10.2%,0.12%,15.9% (active),1.04%,0.35%
S=c1nc(-c2ccccc2)n(CCCN2CCOCC2)c2c1CCCC2,-2.74%,23.8%,-4.35%,103%,0.18%,3.63%
CCC1(C)Cc2c(sc3c2c2ncnn2c2nnc(SCC(=O)NCc4ccco4)n32)CO1 (stereo not given),-19.2%,-5.88%,-7.33%,58.1%,0.815%,1.87%
Cn1c(/C(C#N)=C2/CCCCCN2)nc2ccccc21,-8.98%,-2.55%,-2.4%,89.6%,0.395%,1.35%
CCC(=O)NC(C)c1nc2ccccc2n1C (stereo not given),-9.66%,-2.13%,-1.61%,102%,1.37%,7.64%
CCCc1nc2n[nH]c(N)c2c2c1CCC2,-24.2%,-12.6%,-5.25%,92%,0.825%,0.57%
Cc1cc(C)c(C#N)c(=N)o1,23.3%,20.7%,-3.83%,87.2%,1.2%,8.54%
COc1ccc(NS(=O)(=O)c2cccc(-c3nnc4n3CCCCC4)c2)cc1,-9.52%,10.2%,-3.38%,92.6%,1.11%,1.97%
Cc1cc(C)nc(NS(=O)(=O)c2ccc(NC(=O)c3cccs3)cc2)n1,-11.4%,-2.39%,-2.29%,97.7%,0.89%,0.21%
CCN1CCN(c2nc(SC)nc3sc4c(c23)CC(C)(C)OC4)CC1,-15.9%,-8.5%,-5.96%,66.9%,1.39%,2.09%
COc1ccc(C2c3c(oc4ccccc4c3=O)C(=O)N2c2ccccn2)cc1OC (stereo not given),-10.4%,-11.2%,-6.93%,72.7%,2.8%,2.68%
Cc1sc(NC(=O)c2ccco2)c(C(c2cccnc2)N2CCN(c3ccc(F)cc3)CC2)c1C (stereo not given),-8.72%,6.02%,-5.73%,13.3% (active),1.42%,7.4%
O=c1[nH]n(-c2ncnc3c2cnn3-c2ccccc2)c(=O)c2ccccc12,-3.32%,13.1%,-2.9%,101%,1.52%,2.07%
CSc1nc2ccc(NC(=O)C3CC(=O)N(Cc4ccco4)C3)cc2s1 (stereo not given),4.86%,-2.38%,-5.77%,97.4%,1.02%,0.88%
COc1ccc(NC(=O)C(c2ccc(OC)cc2)N(C)C(=O)c2cnccn2)cc1 (stereo not given),9.44%,2.07%,-2.29%,101%,2.52%,1.4%
